pIC50: −log10 of the molar value.
Experiments:
L929 = experiment: Antiproliferative activity against mouse L929 cells by MTT assay; assay type: functional, cell-based
In short: (§1)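 Cells kept in supplier-recommended media at 37 °C, 10% CO2. Serial dilutions added to a cell suspension (50,000 per mL) and incubated 5 d alongside blank and solvent controls. MTT then added to 0.5 mg mL^-1 final for 2 h, and formazan precipitate collected by centrifugation. Run as two parallel experiments; activity taken as mean relative to controls set at 100%.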

[1] = Antiproliferative activity against human KB-3-1 cells by MTT assay; assay type: functional, cell-based; in short: as §1

Compound	pIC50 (L929)	pIC50 [1]	IC50 (L929) [µg/mL]	IC50 [1] [µg/mL]
C=CC[C@@H]1[C@@H]2[C@@H](CC(=O)[C@H]2C)C[C@H]1O[Si](c1ccccc1)(c1ccccc1)C(C)(C)C	4.79	4.69		
C=CC[C@@H]1[C@H]2CC(=O)[C@H](C)[C@H]2C[C@H]1O[Si](c1ccccc1)(c1ccccc1)C(C)(C)C	4.49	4.80		
CC1(C)COC2(CC[C@@H]3[C@@H](O)[C@H](O)C[C@@H]32)OC1			> 40	> 40
C[C@H]1C(=O)C[C@]2(C)CC3(C[C@]12C)OCC(C)(C)CO3	< 3.82			
O=C1CC(CCCCO)[C@H]2CCC3(OCCO3)[C@@H]12 (some centres undefined)			> 40	> 40
C1COC2(CC[C@@H]3[C@H]4O[C@H]4C[C@@H]32)O1			> 40	
CC(C)(C)[Si](C)(C)OC1CCCC2C1C(O)[C@H]1CC(Br)C3(OCCO3)[C@@H]21 (some centres undefined)			15	14
O=C1C[C@@H]2C[C@@H](O)C[C@@H]2C1			> 40	> 40
C=CC[C@@H]1[C@@H]2[C@H](C[C@H]1O[Si](c1ccccc1)(c1ccccc1)C(C)(C)C)[C@@H](C)C(=O)[C@H]2C			5.8	7.9
C=CC[C@@H]1[C@@H]2[C@@H](CC(=O)[C@H]2CC=C)C[C@H]1O			> 40	> 40
O=CCCCC1CC(=O)[C@H]2[C@@H]1CCC21OCCO1 (some centres undefined)			> 40	> 40
CC(C)=CC[C@H]1C(=O)C[C@@H]2[C@@H](C)[C@H](O[Si](c3ccccc3)(c3ccccc3)C(C)(C)C)C[C@@H]21	4.62	4.55		
BrC1C[C@H]2[C@H](CC(Br)C23OCCO3)C12CCCC2 (some centres undefined)			> 40	> 40
Cc1ccc(S(=O)(=O)N/N=C2/C[C@@H]3CC4(C[C@@H]3C2)OCC(C)(C)CO4)cc1			> 40	> 40
CC(C)[Si](OC1CCCC1)(C(C)C)C(C)C	3.95	3.91		
CC(C)(C)[Si](OC1CCCC1)(c1ccccc1)c1ccccc1	4.21			
O=C1C=C(CCCCOCc2ccccc2)[C@H]2CCC3(OCCO3)[C@@H]12			> 40	> 40
C[C@@H]1[C@H](O[Si](c2ccccc2)(c2ccccc2)C(C)(C)C)C[C@]2(C)CC3(C[C@]12C)OCC(C)(C)CO3	4.93			
CC(C)(C)[Si](C)(C)OC1CCCC2C1C(=O)[C@H]1CC(Br)C3(OCCO3)[C@@H]21 (some centres undefined)			32	> 40
O[C@@H]1[C@H]2CCC3(OCCO3)[C@H]2C[C@@H]1O			> 40	> 40
C=CCC[C@H]1CC2(OCCO2)[C@@H]2C=CC(=O)[C@H]12 (racemic)	4.59	4.49		
CC(C)(C)[Si](OC1CCCCC1)(c1ccccc1)c1ccccc1			40	7.5
C=C1C[C@@H]2CC3(C[C@@H]2C1)OCC(C)(C)CO3			> 40	> 40
C=CC[C@@H]1C(=O)C[C@H]2C[C@@H](O[Si](c3ccccc3)(c3ccccc3)C(C)(C)C)[C@H](C)[C@H]21	5.29	4.79		
C=CC[C@@H]1[C@H]2CC(=O)[C@H](CC=C)[C@H]2C[C@H]1O			> 40	> 40
CC(C)(C)[Si](C)(C)OC1CCCC1	< 3.70	< 3.70		
C[C@@H]1[C@H](O[Si](c2ccccc2)(c2ccccc2)C(C)(C)C)C[C@]2(C)CC(=O)C[C@]12C	4.45			

Compound	pIC50 (L929)	pIC50 [1]	IC50 (L929) [µg/mL]	IC50 [1] [µg/mL]
CC(C)=CC[C@@H]1C(=O)C[C@H]2C[C@@H](O[Si](c3ccccc3)(c3ccccc3)C(C)(C)C)[C@H](C)[C@H]21	5.25	4.66		
O=C1C2C(O)CCCC2[C@H]2[C@@H]1CC(Br)C21OCCO1 (some centres undefined)			22	10
CC1(C)COC2(C[C@@H]3CC4OC4[C@@H]3C2)OC1 (some centres undefined)			> 40	> 40
C[C@@H]1[C@@H]2[C@@H](CC(=O)[C@H]2C)C[C@H]1O[Si](c1ccccc1)(c1ccccc1)C(C)(C)C	4.83	5.13		
CC(C)(C)[Si](OC1CCCCCC1)(c1ccccc1)c1ccccc1			40	6.2
Cc1cc(C)c(O[C@@H]2C[C@@H]3CC4(C[C@@H]3C2)OCC(C)(C)CO4)c(C)c1			> 40	> 40
C[C@H]1[C@H](O[Si](c2ccccc2)(c2ccccc2)C(C)(C)C)C[C@]2(C)CC(=O)C[C@]12C	4.84			
CCC(=O)O[C@@H]1C[C@@H]2CC3(C[C@@H]2C1)OCC(C)(C)CO3	< 3.85	< 3.85		
C[C@H]1[C@H](O[Si](c2ccccc2)(c2ccccc2)C(C)(C)C)C[C@]2(C)CC3(C[C@]12C)OCC(C)(C)CO3	4.80			
C=CCC[C@H]1CC(=O)[C@@H]2C=CC(=O)[C@H]12 (racemic)	4.70	4.79		
C=CC[C@@H]1[C@H]2[C@H](C)C=C[C@H]2C[C@H]1O[Si](c1ccccc1)(c1ccccc1)C(C)(C)C	5.14	< 4.02		
CC(C)(C)[Si](O[C@@H]1[C@H]2CCC3(OCCO3)[C@H]2C[C@H]1O)(c1ccccc1)c1ccccc1	4.39			
O=C1CC[C@H]2[C@@H]1CCC21OCCO1			> 40	> 40
C=CC[C@@H]1[C@@H]2[C@@H](C/C(=N/NS(=O)(=O)c3ccc(C)cc3)[C@H]2C)C[C@H]1O[Si](c1ccccc1)(c1ccccc1)C(C)(C)C	< 4.17	4.90		
C[C@H]1[C@H](O)C[C@]2(C)CC3(C[C@]12C)OCC(C)(C)CO3	< 3.82			
CC1(C)COC2(C[C@H]3C[C@@H](CO)C[C@H]3C2)OC1			> 40	> 40
C#CC(=O)O[C@H]1C[C@@H]2C[C@H](O[Si](c3ccccc3)(c3ccccc3)C(C)(C)C)C[C@@H]2C1	5.03			
O=C1C[C@@H]2C[C@H](O)C[C@@H]2C1			> 40	> 40
CC(C)(C)[Si](O[C@H]1[C@H]2CCC3(OCCO3)[C@H]2C[C@@H]1O)(c1ccccc1)c1ccccc1	4.41			
C=CC[C@@H]1[C@H]2C=C[C@H](C)[C@H]2C[C@H]1O[Si](c1ccccc1)(c1ccccc1)C(C)(C)C	4.69	< 4.02		
C[C@@H]1[C@H]2CC(=O)[C@H](C)[C@H]2C[C@H]1O[Si](c1ccccc1)(c1ccccc1)C(C)(C)C	5.13	4.82		
C=CC[C@H]1C(=O)C[C@@H]2[C@@H](C)[C@H](O[Si](c3ccccc3)(c3ccccc3)C(C)(C)C)C[C@@H]21	4.75	5.16		
C=CC[C@@H]1[C@H]2C/C(=N\NS(=O)(=O)c3ccc(C)cc3)[C@H](C)[C@H]2C[C@H]1O[Si](c1ccccc1)(c1ccccc1)C(C)(C)C	4.70	4.88		
CC1(C)COC2(C[C@@H]3CC=C[C@@H]3C2)OC1			> 40	> 40
C[C@@H]1[C@H](O)C[C@]2(C)CC3(C[C@]12C)OCC(C)(C)CO3	< 3.82			
CC(C)(C)[Si](O[C@H]1C[C@H]2CC(=O)C[C@H]2C1)(c1ccccc1)c1ccccc1			> 40	> 40

Reference: ChEMBL document CHEMBL3286338, “SAR studies on hydropentalene derivatives--Important core units of biologically active tetramic acid macrolactams and ptychanolides” (Bioorg Med Chem, 2014)
